Results collected from several papers.
Lines come from different studies, so protocols differ. ≈ marks a conversion by molar mass, not a printed value.
Organism: Staphylococcus epidermidis

SMILES | observed | technique | strain | time | notes | measurement | result
CN[C@H](CC(C)C)C(=O)N[C@H]1C(=O)N[C@@H](CC(N)=O)C(=O)N[C@H]2C(=O)N[C@H]3C(=O)N[C@H](C(=O)N[C@H](C(=O)O)c4cc(O)cc(O)c4-c4cc3ccc4O)[C@H](O)c3ccc(c(Cl)c3)Oc3cc2cc(c3O[C@@H]2O[C@H](CO)[C@@H](O)[C@H](O)[C@H]2O[C@H]2C[C@](C)(N)[C@H](O)[C@H](C)O2)Oc2ccc(cc2Cl)[C@H]1O | microbial growth | broth dilution | 12228 | 16 h |  | MIC | 1.56 µM
Cc1ccc2[nH]c3c(c2c1)CCCC3NCCc1ccc(Br)cc1 (centres unmarked) | microbial growth | broth dilution | MRSE |  |  | MIC | 4 µg/mL
CN[C@H](CC(C)C)C(=O)N[C@H]1C(=O)N[C@@H](CC(N)=O)C(=O)N[C@H]2C(=O)N[C@H]3C(=O)N[C@H](C(=O)N[C@H](C(=O)O)c4cc(O)cc(O)c4-c4cc3ccc4O)[C@H](O)c3ccc(c(Cl)c3)Oc3cc2cc(c3O[C@@H]2O[C@H](CO)[C@@H](O)[C@H](O)[C@H]2O[C@H]2C[C@](C)(N)[C@H](O)[C@H](C)O2)Oc2ccc(cc2Cl)[C@H]1O | microbial growth |  | ATCC14990 |  |  | MIC | 0.5 µg/mL
Cc1c(NN=C(C#N)C2=NC(=O)CS2)c(=O)n(-c2ccccc2)n1C | microbial killing | broth dilution |  |  |  | MBC | 1 µg/mL (≈ 2.82 µM)
CCCCCC/C=C\CCCCCCCCCc1cc(O)cc(O)c1 | microbial growth | broth dilution | ATCC35984 |  | drug-resistant strain | MIC | > 64 µg/mL
CN[C@H](CC(C)C)C(=O)N[C@H]1C(=O)N[C@@H](CC(N)=O)C(=O)N[C@H]2C(=O)N[C@H]3C(=O)N[C@H](C(=O)N[C@H](C(=O)O)c4cc(O)cc(O)c4-c4cc3ccc4O)[C@H](O)c3ccc(c(Cl)c3)Oc3cc2cc(c3O[C@@H]2O[C@H](CO)[C@@H](O)[C@H](O)[C@H]2O[C@H]2C[C@](C)(N)[C@H](O)[C@H](C)O2)Oc2ccc(cc2Cl)[C@H]1O | microbial growth | broth dilution | 12228 |  |  | MIC | 0.78 µM
CCCCCCCCCC(=O)N[C@@H](Cc1c[nH]c2ccccc12)C(=O)N[C@H](CC(N)=O)C(=O)N[C@@H](CC(=O)O)C(=O)N[C@@H]1C(=O)NCC(=O)N[C@@H](CCCN)C(=O)N[C@@H](CC(=O)O)C(=O)N[C@H](C)C(=O)N[C@@H](CC(=O)O)C(=O)NCC(=O)N[C@H](CO)C(=O)N[C@@H]([C@H](C)CC(=O)O)C(=O)N[C@@H](CC(=O)c2ccccc2N)C(=O)O[C@@H]1C | microbial growth | broth dilution | ATCC35984 |  | drug-resistant strain | MIC | 1 µg/mL
Cc1ccc2[nH]c3c(c2c1)CCCC3NCCc1ccc(O)cc1 (centres unmarked) | microbial growth | broth dilution | MRSE |  |  | MIC | 16 µg/mL
